Experimental data reported in ChEMBL document CHEMBL3817843, “Understanding Oxadiazolothiazinone Biological Properties: Negative Inotropic Activity versus Cytochrome P450-Mediated Metabolism” (J Med Chem, 2016).
Active and inactive are the calls of the source. The rule behind the calls is not given here.

Experiments:
in vitro = conditions: human, liver microsomes
Aorta [1] = assay: Inhibition of verapamil-induced vasorelaxant activity in potassium depolarized guinea pig aorta assessed as relaxation of calcium-induced contraction at 10^-8 M preincubated for 30 mins followed by verapamil addition; assay type: functional, tissue-based; conditions: Cavia porcellus
Left cardiac atrium [2] = assay: Negative inotropic activity in potassium depolarized guinea pig left atrium assessed as reduction in developed tension at 10^-8 M after 30 mins; assay type: functional; conditions: Cavia porcellus
Aorta [3] = assay: Vasorelaxant activity in potassium depolarized guinea pig aorta assessed as inhibition of calcium-induced contraction at 10^-8 M preincubated for 30 mins followed by 0.5 uM nifedipine addition; assay type: functional, Cavia porcellus; set-up: scale not given: the % may be the effect or the level left
Left cardiac atrium [4] = assay: Negative inotropic activity against potassium depolarized guinea pig left atrium assessed as decrease in diltiazem EC50 at 10^-8 M preincubated for 30 mins followed by diltiazem addition relative to control; assay type: functional, Cavia porcellus
Outline: (§1)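 Isolated guinea pig left atria, electrically driven at 1 Hz. The pretreatment agent (0.01 μM) was added to the bath 30 min before the L-type calcium channel blocker. Blocker concentration–response curves were then run to obtain the negative inotropic EC50, which was compared with the EC50 for the blocker alone. Data were compared by Student's t test.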

Aorta [5] = assay: Vasorelaxant activity in potassium depolarized guinea pig aorta assessed as inhibition of calcium-induced contraction at 10^-6 M preincubated for 30 mins followed by 0.5 uM nifedipine addition; assay type: functional, Cavia porcellus; set-up: scale not given: the % may be the effect or the level left
Outline: (§2)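 K+-depolarized (80 mM) guinea pig aortic strips contracted with calcium. Compound at 1 μM added 30 min before diltiazem, verapamil or nifedipine. Response expressed as percent change from control. Data given as mean ±, Student's t test.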

[6] = biological target: Voltage-gated L-type calcium channel (Rattus norvegicus, UniProt P22002+Q02485+P27732); assay: Displacement of [3H]Verapamil from LTCC PAA site in Sprague-Dawley rat cardiomyocytes after 60 mins by liquid scintillation counting analysis; assay type: cell-based
Outline: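 Frozen pooled cardiomyocytes (at least three animals) resuspended in 50 mmol/L Tris-HCl pH 7.4, 0.15−0.3 mg protein/tube, 25 °C for 60 min. [3H]verapamil 0.5 nM displaced by unlabeled compound (0.1 nM−0.1 mM). Nonspecific binding defined with 0.1 mM verapamil. GF/C filtration, two washes with 20 mmol/L Tris-HCl, liquid scintillation counting, duplicate measurements.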

Rattus norvegicus = organism: Rattus norvegicus; assay: Displacement of [3H]Isradipine from LTCC DHP site in Sprague-Dawley rat cardiomyocytes at 100 uM after 20 mins by liquid scintillation counting analysis; assay type: cell-based
Outline: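 Rat cardiomyocytes pooled from at least three animals, stored frozen at −80 °C, 0.15−0.2 mg protein/tube. Incubated in 50 mmol/L Tris-HCl with 1.2 mmol/L MgCl2, pH 7.4, at 37 °C for 20 min with 0.1 nM (+)-[3H]isradipine and unlabeled compound (1 nM to 0.1 mM). Nonspecific binding defined with 0.1 mM isradipine. Filtered through PEI-presoaked GF/B filters; scintillation counting; duplicates.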

Left cardiac atrium [7] = assay: Potentiation of nifedipine-induced negative inotropic activity in potassium depolarized guinea pig left atrium assessed as reduction in developed tension at 10^-8 M preincubated for 30 mins followed by nifedipine addition; assay type: functional; conditions: Cavia porcellus
Outline: (§3)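 Guinea pig left atria driven at 1 Hz. Pretreated with compound at 0.01 μM, added 30 min before diltiazem, verapamil or nifedipine. Blocker concentration−response curves analysed by probit (Litchfield and Wilcoxon), n = 6−7. Data given as mean ±, Student's t test.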

Left cardiac atrium [8] = assay: Negative inotropic activity in potassium depolarized guinea pig left atrium assessed as reduction in developed tension at 10^-8 M preincubated for 30 mins followed by 5 uM diltiazem addition; assay type: functional, Cavia porcellus; set-up: scale not given: the % may be the effect or the level left
Aorta [9] = assay: Inhibition of verapamil-induced vasorelaxant activity in potassium depolarized guinea pig aorta assessed as relaxation of calcium-induced contraction at 10^-6 M preincubated for 30 mins followed by verapamil addition; assay type: functional, tissue-based; conditions: Cavia porcellus
Outline: as §2

Liver microsome = assay: Stability in human liver microsomes at 1 uM after 2 to 60 mins by LC-MS analysis in absence of NADPH
Aorta [10] = assay: Inhibition of diltiazem-induced vasorelaxant activity in potassium depolarized guinea pig aorta assessed as relaxation of calcium-induced contraction at 10^-8 M preincubated for 30 mins followed by diltiazem addition; assay type: functional, tissue-based; conditions: Cavia porcellus
Left cardiac atrium [11] = assay: Negative inotropic activity in potassium depolarized guinea pig left atrium assessed as EC50 for diltiazem at 10^-8 M preincubated for 30 mins followed by diltiazem addition; assay type: functional; conditions: Cavia porcellus
Outline: as §3

Left cardiac atrium [12] = assay: Potentiation of diltiazem-induced negative inotropic activity in potassium depolarized guinea pig left atrium assessed as reduction in developed tension at 10^-8 M preincubated for 30 mins followed by diltiazem addition; assay type: functional; conditions: Cavia porcellus
Outline: as §3

Cytochrome P450 2C9 = Cytochrome P450 2C9 (Homo sapiens, UniProt P11712); assay: Inhibition of CYP2C9 in human liver microsomes using tolbutamide as substrate after 20 mins by LC-MS analysis
Aorta [13] = assay: Vasorelaxant activity in potassium depolarized guinea pig aorta assessed as IC50 for diltiazem at 10^-8 M preincubated for 30 mins followed diltiazem addition; assay type: functional, tissue-based; conditions: Cavia porcellus
Aorta [14] = assay: Inhibition of nifedipine-induced vasorelaxant activity in potassium depolarized guinea pig aorta assessed as relaxation of calcium-induced contraction at 10^-6 M preincubated for 30 mins followed by nifedipine addition; assay type: functional, tissue-based; conditions: Cavia porcellus
Outline: as §2

Left cardiac atrium [15] = assay: Negative inotropic activity in potassium depolarized guinea pig left atrium assessed as reduction in developed tension at 10^-8 M preincubated for 30 mins followed by 0.5 uM nifedipine addition; assay type: functional, Cavia porcellus; set-up: scale not given: the % may be the effect or the level left
Cytochrome P450 2D6 = Cytochrome P450 2D6 (Homo sapiens, UniProt P10635); assay: Inhibition of CYP2D6 in human liver microsomes using dextromethorphan as substrate after 10 mins by LC-MS analysis
Aorta [16] = assay: Vasorelaxant activity in potassium depolarized guinea pig aorta assessed as inhibition of calcium-induced contraction at 10^-6 M preincubated for 30 mins followed by 50 uM diltiazem addition; assay type: functional, Cavia porcellus; set-up: scale not given: the % may be the effect or the level left
Outline: as §2

Left cardiac atrium [17] = assay: Negative inotropic activity in potassium depolarized guinea pig left atrium assessed as reduction in developed tension at 10^-8 M preincubated for 30 mins followed by 10^-6 M verapamil addition; assay type: functional, Cavia porcellus; set-up: scale not given: the % may be the effect or the level left
Aorta [18] = assay: Vasorelaxant activity in potassium depolarized guinea pig aorta assessed as inhibition of calcium-induced contraction at 10^-6 M preincubated for 30 mins followed by 10^-5 M verapamil addition; assay type: functional, Cavia porcellus; set-up: scale not given: the % may be the effect or the level left
Outline: as §2

Left cardiac atrium [19] = assay: Negative inotropic activity against potassium depolarized guinea pig left atrium assessed as decrease in nifedipine EC50 at 10^-8 M preincubated for 30 mins followed by nifedipine addition relative to control; assay type: functional, Cavia porcellus
Outline: as §1

[20] = Half life in human liver microsomes assessed as CYP-mediated compound degradation at 1 uM by LC-MS analysis
Cytochrome P450 2C19 = Cytochrome P450 2C19 (Homo sapiens, UniProt P33261); assay: Inhibition of CYP2C19 in human liver microsomes using (S)-mephenytoin as substrate after 40 mins by LC-MS analysis
Aorta [21] = assay: Vasorelaxant activity in potassium depolarized guinea pig aorta assessed as relaxation of calcium-induced contraction at 10^-6 M after 30 mins; assay type: functional, tissue-based; conditions: Cavia porcellus
Outline: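 Guinea pig aortic strips depolarized with K+ (80 mM). Calcium-induced contraction measured; inhibition expressed as percent change from control, n = 3−5.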

Cytochrome P450 3A4 = Cytochrome P450 3A4 (Homo sapiens, UniProt P08684); assay: Inhibition of CYP3A4 in human liver microsomes using midazolam as substrate after 4 mins by LC-MS analysis
Left cardiac atrium [22] = assay: Potentiation of verapamil-induced negative inotropic activity in potassium depolarized guinea pig left atrium assessed as reduction in developed tension at 10^-8 M preincubated for 30 mins followed by verapamil addition; assay type: functional; conditions: Cavia porcellus
Outline: as §3

Chain of Cytochrome P450 2D6 (P10635 whole entry): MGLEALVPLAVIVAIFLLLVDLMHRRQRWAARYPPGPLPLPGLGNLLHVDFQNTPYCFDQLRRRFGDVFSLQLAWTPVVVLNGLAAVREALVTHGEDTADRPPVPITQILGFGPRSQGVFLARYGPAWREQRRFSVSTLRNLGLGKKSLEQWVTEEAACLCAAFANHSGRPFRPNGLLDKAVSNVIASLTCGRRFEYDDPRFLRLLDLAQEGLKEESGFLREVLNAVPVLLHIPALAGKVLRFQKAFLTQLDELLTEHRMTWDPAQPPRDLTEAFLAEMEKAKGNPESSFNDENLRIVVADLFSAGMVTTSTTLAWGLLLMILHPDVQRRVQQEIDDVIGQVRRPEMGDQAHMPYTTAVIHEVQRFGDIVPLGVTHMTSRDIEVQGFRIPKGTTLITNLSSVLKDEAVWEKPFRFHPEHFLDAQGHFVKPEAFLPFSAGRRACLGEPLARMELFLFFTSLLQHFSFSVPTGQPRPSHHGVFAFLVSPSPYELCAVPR
Chain of Cytochrome P450 3A4 (P08684 whole entry): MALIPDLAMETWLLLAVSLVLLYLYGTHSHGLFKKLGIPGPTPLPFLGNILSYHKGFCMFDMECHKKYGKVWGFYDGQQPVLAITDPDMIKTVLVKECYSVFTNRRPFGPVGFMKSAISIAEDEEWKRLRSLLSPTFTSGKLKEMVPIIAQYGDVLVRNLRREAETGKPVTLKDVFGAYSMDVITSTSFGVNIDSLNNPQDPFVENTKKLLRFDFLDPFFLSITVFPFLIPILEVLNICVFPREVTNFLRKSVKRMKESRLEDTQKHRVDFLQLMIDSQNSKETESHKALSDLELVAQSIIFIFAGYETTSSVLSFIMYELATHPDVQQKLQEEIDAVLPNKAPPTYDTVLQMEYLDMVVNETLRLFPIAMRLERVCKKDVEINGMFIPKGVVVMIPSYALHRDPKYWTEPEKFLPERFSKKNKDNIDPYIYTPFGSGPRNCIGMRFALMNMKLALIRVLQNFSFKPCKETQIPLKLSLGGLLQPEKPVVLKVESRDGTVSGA
Chain of Cytochrome P450 2C9 (P11712 whole entry): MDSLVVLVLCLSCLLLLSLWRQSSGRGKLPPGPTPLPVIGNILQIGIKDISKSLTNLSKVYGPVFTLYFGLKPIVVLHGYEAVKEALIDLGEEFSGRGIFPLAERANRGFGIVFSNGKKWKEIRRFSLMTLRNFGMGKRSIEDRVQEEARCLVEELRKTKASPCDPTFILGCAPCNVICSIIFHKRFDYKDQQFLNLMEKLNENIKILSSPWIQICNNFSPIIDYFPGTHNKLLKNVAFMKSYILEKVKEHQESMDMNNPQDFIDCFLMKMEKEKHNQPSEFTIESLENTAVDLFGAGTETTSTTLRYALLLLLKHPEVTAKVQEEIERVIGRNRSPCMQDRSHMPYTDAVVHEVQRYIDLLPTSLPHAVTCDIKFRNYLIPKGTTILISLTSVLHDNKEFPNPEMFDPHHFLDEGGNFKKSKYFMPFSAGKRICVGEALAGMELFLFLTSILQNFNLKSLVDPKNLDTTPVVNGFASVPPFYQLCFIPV
Chain of Cytochrome P450 2C19 (P33261 whole entry): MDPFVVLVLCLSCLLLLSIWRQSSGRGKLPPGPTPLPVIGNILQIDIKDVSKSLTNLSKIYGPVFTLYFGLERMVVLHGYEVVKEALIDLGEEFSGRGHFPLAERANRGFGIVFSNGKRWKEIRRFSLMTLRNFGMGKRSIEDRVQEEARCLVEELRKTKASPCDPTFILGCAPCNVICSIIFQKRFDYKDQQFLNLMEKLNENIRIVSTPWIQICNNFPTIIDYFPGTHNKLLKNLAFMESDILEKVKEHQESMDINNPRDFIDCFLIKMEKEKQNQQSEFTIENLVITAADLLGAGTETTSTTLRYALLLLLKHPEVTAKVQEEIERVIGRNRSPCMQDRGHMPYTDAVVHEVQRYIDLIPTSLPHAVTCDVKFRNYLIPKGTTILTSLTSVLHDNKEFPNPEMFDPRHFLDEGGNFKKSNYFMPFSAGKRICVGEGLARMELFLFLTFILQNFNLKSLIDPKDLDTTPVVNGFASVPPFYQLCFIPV

microsomal CLint at 1 µM (in vitro): 53 µL/min/mg
IC50 [6]: 18.3 µM
inhibition (INH) ([6]; rat, 1 h): Dose-dependent effect
inhibition (Rattus norvegicus): 40%
Stability (Liver microsome): Stable
EC50 (Left cardiac atrium [11]): 270 nM
IC50 (Cytochrome P450 2C9): 18.4 µM
IC50 (Aorta [13]): 470 nM
IC50 (Cytochrome P450 2D6): 4.1 µM
half-life at 1 µM [20]: 53 min
IC50 (Cytochrome P450 2C19): 1800 nM
IC50 (Cytochrome P450 3A4): > 20 µM
SMILES: CCOC1(c2ccc(Br)cc2)SC=C(C)n2c1noc2=O (stereo not given)
inhibition (Aorta [1]): Active
Activity (Left cardiac atrium [2]): inactive
Activity (Aorta [3]): 10%
fold change (FC) (Left cardiac atrium [4]): 3.3
Activity (Aorta [5]): 11%
Activity (Left cardiac atrium [7]): Active
Activity (Left cardiac atrium [8]): 92%
inhibition (Aorta [9]): Active
inhibition (Aorta [10]): inactive
Activity (Left cardiac atrium [12]): Active
inhibition (Aorta [14]): Active
Activity (Left cardiac atrium [15]): 94%
Activity (Aorta [16]): 18%
Activity (Left cardiac atrium [17]): 95%
Activity (Aorta [18]): 36%
fold change (FC) (Left cardiac atrium [19]): 11.8
inhibition (Aorta [21]): inactive
Activity (Left cardiac atrium [22]): Active
